Test results reported in PMC7723568 (Annals of Translational Medicine, 2020).
pKd: −log10 of the molar value. “Also recorded” adds a separate entry of the source. Where no end group is shown, it is not given here.

Legend:
[1] = test system: SGC-7901 cells; experiment: Immunofluorescence staining of SGC-7901 cells; format: cell-based; conditions: 5 µM FITC-labeled peptide, 37 °C, 10 min, co-stained with anti-CD44v6 antibody
Outline: (§1)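 Gastric cancer cells were grown in RPMI 1640 with 10% FBS and seeded on coverslips overnight. They were fixed in 4% paraformaldehyde and blocked in 3% BSA. Cells were labelled with monoclonal anti-CD44v6 (1:500, 1 h) and a Cy3 secondary, then with 5 µM FITC-peptide at 37 °C for 10 min. Nuclei were stained with DAPI; imaging was by fluorescence microscopy at ×400.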

[2] = test system: CD44v3–v10 over expressed HEK-293 cells; experiment: Immunofluorescence staining of CD44v3–v10 over expressed HEK-293 cells; format: cell-based, human; conditions: 5 µM rhodamine B-labeled peptide; GFP reporter
Outline: (§2)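 HEK-293 cells were grown in DMEM with 10% FBS and transfected 48 h beforehand with a GFP-reporter CD44v3–v10 plasmid or an empty plasmid. Cells were fixed in 4% paraformaldehyde and blocked in 3% BSA. They were then stained with 5 µM rhodamine B-labelled peptide, with scrambled peptide as control. Nuclei were stained with DAPI, and cells were imaged by fluorescence microscopy at ×400.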

[3] = test system: excised tumor and organs (liver, stomach, kidney, lung, heart) of SGC-7901 xenograft mice; experiment: Biodistribution: fluorescence imaging of excised tumor and organs; format: in vivo, BALB/c-nu/nu mice; conditions: FITC labeled, 1 µg/g, i.v., 3 h after injection
[4] = test system: HEK-293 cells transfected with empty plasmids; experiment: Immunofluorescence staining of HEK-293 cells transfected with empty plasmid; format: cell-based, human; conditions: 5 µM rhodamine B-labeled peptide; GFP reporter
Outline: as §2

[5] = test system: MKN-28 cells; experiment: Immunofluorescence staining of MKN-28 cells; format: cell-based; conditions: 5 µM FITC-labeled peptide, 37 °C, 10 min, co-stained with anti-CD44v6 antibody
Outline: as §1

[6] = test system: MKN-45 cells; experiment: Immunofluorescence staining of MKN-45 cells; format: cell-based; conditions: 5 µM FITC-labeled peptide, 37 °C, 10 min, co-stained with anti-CD44v6 antibody
Outline: as §1

[7] = biological target: CD44v3–v10 protein (Homo sapiens, UniProt P16070); experiment: Binding affinity to CD44v3–v10 protein
Chain of CD44v3–v10 protein (P16070 21-699 isoform P16070-4 limits assumed): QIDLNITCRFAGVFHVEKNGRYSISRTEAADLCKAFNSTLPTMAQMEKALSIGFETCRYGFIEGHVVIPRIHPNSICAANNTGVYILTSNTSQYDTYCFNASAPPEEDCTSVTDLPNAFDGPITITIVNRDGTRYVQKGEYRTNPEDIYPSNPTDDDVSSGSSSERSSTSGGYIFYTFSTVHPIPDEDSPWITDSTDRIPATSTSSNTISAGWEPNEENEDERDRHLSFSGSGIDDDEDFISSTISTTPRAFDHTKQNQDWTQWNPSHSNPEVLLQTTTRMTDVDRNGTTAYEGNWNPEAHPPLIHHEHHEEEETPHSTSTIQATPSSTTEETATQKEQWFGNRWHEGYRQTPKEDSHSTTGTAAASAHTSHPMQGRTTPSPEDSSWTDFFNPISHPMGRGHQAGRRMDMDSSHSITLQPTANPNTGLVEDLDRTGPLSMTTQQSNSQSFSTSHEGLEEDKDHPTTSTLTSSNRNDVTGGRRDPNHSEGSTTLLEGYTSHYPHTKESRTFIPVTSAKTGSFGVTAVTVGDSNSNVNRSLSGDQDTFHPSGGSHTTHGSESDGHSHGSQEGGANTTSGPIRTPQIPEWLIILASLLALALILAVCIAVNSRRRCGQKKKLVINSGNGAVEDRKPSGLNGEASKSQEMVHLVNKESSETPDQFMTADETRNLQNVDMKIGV
Outline: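 Biotin-labelled peptide at a range of concentrations was incubated with immobilised recombinant CD44v3–v10 protein, with BSA as the comparison surface. Bound peptide was read as OD values, as in the competitive ELISA. Kd came from fitted binding curves and Scatchard plots. A scrambled peptide was the control. Each point was measured three times, mean ± SD.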

[8] = test system: SGC-7901 subcutaneous GC xenograft; experiment: In vivo fluorescence imaging of SGC-7901 xenograft models; parameters: species or system BALB/c-nu/nu mice; conditions: FITC labeled, 1 µg/g body weight, tail vein
Outline: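 Male BALB/c nude mice (4–5 weeks, 20–25 g) received 5×10^6 SGC-7901 cells subcutaneously in the axilla, and tumours grew about 3 weeks to 1 cm3. Mice were randomised to two groups of ten. Each group received FITC-peptide probe or FITC-scrambled peptide, 1 µg/g via the tail vein. Under isoflurane, five mice per group were imaged every half hour until the probe was excreted. Signal was expressed as (p/sec/cm2/sr)/(µW/cm2), mean ± SE.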

[9] = test system: CD44v3–v10 over expressed HEK-293 cells; format: binding, human; conditions: in words; 1×10^10 pfu/well, 37 °C, 1 h
Outline: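 HEK-293 cells were transfected with a CD44v3–v10 plasmid or an empty plasmid, and assayed 48 h later. Candidate or unrelated phages (1×10^10 pfu/well) were bound for 1 h at 37 °C, then washed six times. Detection used goat anti-M13 (1:200), HRP secondary (1:5,000) and TMB, read at OD450. Selectivity = (ODpv – ODbv)/(ODpc – ODbc), with backgrounds from cells without phage. Triplicate, mean ± SD.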

[10] = test system: Recombinant CD44v3–v10 protein; experiment: Competitive inhibition ELISA on recombinant CD44v3–v10 protein; format: binding, human; conditions: in words; CD44v3–v10 protein 1 µg/well; various peptide concentrations; n = 3
Outline: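 Plates were coated with recombinant CD44v3–v10 protein (1 µg/well) and preincubated with candidate or control peptide at various concentrations. Candidate phage binding was then read by phage ELISA: goat anti-M13 (1:200), HRP secondary (1:5,000), TMB, OD450. Inhibition = 100% – 100%×(ODt – ODb)/(ODi – ODb), where ODb is wells lacking anti-M13 antibody.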

EHDNTGMLYSVD [control peptide]
Fluorescent staining of SGC-7901 [1]: only background staining | Fluorescent staining of CD44v3–v10 over expressed HEK-293 [2]: only background staining | Distribution in liver and kidney [3]: distributed in liver and kidney | Strong fluorescence on excised tumor tissue (mice positive/total) ([3]; five mice per group): not control group | Fluorescent staining of HEK-293 transfected with empty plasmid [4]: only background staining | Fluorescent staining of MKN-28 [5]: only background staining | Fluorescent staining of MKN-45 [6]: only background staining

ELTVMGYYPGMS [ELT, ELTVMGYYPGMS]
pKd [7]: 6.21 | Distribution in liver and kidney [3]: distributed in liver and kidney | Elimination (fluorescence signal four hours after injection) ([8]; 4 h): nearly undetectable | Time of top fluorescent intensity in tumor ([8]; n = 5): 3 h

ELTVMGYYPGMS [C3]
Binding activity / affinity / selectivity ranking in phage ELISA [9]: highest binding activity and frequency; also recorded: second highest selectivity; also recorded: highest affinity

THMPSDPGMNLL [C1]
Binding activity / affinity / selectivity ranking in phage ELISA [9]: highest binding activity and frequency; also recorded: considerable affinity

THMPSDPGMNLL
Inhibition of candidate phage binding by displayed peptide [10]: dose-dependent manner
